The text below walks through data of ChEMBL document CHEMBL1124143, “Nonisomerizable analogues of (Z)- and (E)-4-hydroxytamoxifen. Synthesis and endocrinological properties of substituted diphenylbenzocycloheptenes” (1988).

Test [1] concerns the target Estrogen receptor (Homo sapiens) (UniProt Q92731+P03372). Briefly: Inhibition of [3H]estradiol binding to Estrogen receptor of MCF-7 cell lysate […]. The test is classed as cell-based.
Test [2] relates to MCF7. The test can be described thus: Inhibition of MCF-7 human mammary tumor cell proliferation at 1*10e-8M. Format: functional. The method in brief: (§1)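 MCF-7 cells were plated at 5000 cells/mL. […] Cell number was read as colour intensity at 540 nm. Values are means of optical density from four separate cultures, […]. Statistics were one-way ANOVA with Newman-Keuls test.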

Test [3] has as its system MCF7. The test can be described thus: Inhibition of MCF-7 human mammary tumor cell proliferation 1*10e-7 M. The test is classed as functional. In short, it runs like this:
as §1

For test [4], the system named is MCF7. Briefly: Inhibition of 1*10e-7 M estradiol induced proliferation of MCF-7 human mammary tumor cells at 1*10e-6 M. The test is classed as functional. In short, it runs like this:
as §1

For test [5], the system named is MCF7. Briefly: (§2) Inhibition of 1*10e-8M estradiol induced proliferation of MCF-7 human mammary tumor cells. The test is classed as functional. In short, it runs like this:
as §1

In test [6] the test system is MCF7. Briefly: Inhibition of 1*10e-8M estradiol induced proliferation of MCF-7 human mammary tumor cells at 1*10e-7 M. Format: functional. In short, it runs like this:
as §1

In test [7] the test system is MCF7. Described as §2. Format: functional. In short, it runs like this:
as §1
The source holds these as a separate data set.

The subject of test [8] is MCF7. Briefly: Inhibition of MCF-7 human mammary tumor cell proliferation. The test is classed as functional. In short, it runs like this: as §1
For test [9], the system named is MCF7. The test can be described thus: Inhibition of MCF-7 human mammary tumor cell proliferation at 1*10e-6 M. Format: functional. In short, it runs like this: as §1
Test [10] concerns the target T1, Estrogen receptor (Rattus norvegicus) (UniProt P06211+Q62986). The test can be described thus: In vivo anti-uterotrophic effect in 0.2 ug estradiol benzoate stimulated immature rats at 10 ug. Format: functional, organism-based. The method in brief:
(§3)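 Immature female Sprague-Dawley rats got daily subcutaneous injections of compound in 0.1 mL peanut oil for 3 days and were killed on day 4. Read-out was uterine weight (mg).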

Test [11] addresses T1, Estrogen receptor (Rattus norvegicus). The test can be described thus: In vivo anti-uterotrophic effect in 0.2 ug estradiol benzoate stimulated immature rats at 20 ug. Format: functional, organism-based. In short, it runs like this:
as §3

For test [12] the target is unchanged. Briefly: In vivo anti-uterotrophic effect in 0.2 ug estradiol benzoate stimulated immature rats at 5 ug. The test is classed as functional, organism-based. The method in brief:
as §3

For test [13] the target is unchanged. The test can be described thus: In vivo anti-uterotrophic effect in 0.2 ug estradiol benzoate stimulated immature rats at 12.5 ug. Format: functional, organism-based. In short, it runs like this:
as §3

For test [14] the target is unchanged. The test can be described thus: In vivo anti-uterotrophic effect in 0.2 ug estradiol benzoate stimulated immature rats at 25 ug. Format: functional, organism-based. The method in brief:
as §3

For test [15] the target is unchanged. The test can be described thus: In vivo anti-uterotrophic effect in 0.2 ug estradiol benzoate stimulated immature rats at 50 ug. Format: functional, organism-based. The method in brief:
as §3

The target is the same in test [16]. The test can be described thus: In vivo uterotrophic effect in estradiol stimulated immature rats. The test is classed as functional, organism-based. In short, it runs like this: as §3
The subject of test [17] is MCF7. The test can be described thus: Inhibition of 1*10e-7 M estradiol induced proliferation of MCF-7 human mammary tumor cells at 1*10e-7 M. Format: functional. The method in brief: as §1
Test [18] relates to MCF7. Briefly: Inhibition of 1*10e-7 M estradiol induced proliferation of MCF-7 human mammary tumor cells at 1*10e-8M. Format: functional. In short, it runs like this: as §1
The subject of test [19] is MCF7. Briefly: Inhibition of MCF-7 human mammary tumor cell proliferation at 1*10e-7 M. Format: functional. The method in brief:
as §1

As for `CN(C)CCOc1ccc(C2=C(c3ccccc3)CCCc3cc(O)ccc32)cc1`, in test [1], the relative binding affinity (RBA) was determined as 1.5. The Optical density with MCF7 [2] came to 0.126; with MCF7 [3], 0.066; in the test on MCF7 [4], 0.068; in the test with MCF7 [5], 0.727; in the test on MCF7 [6], 0.147; in the test with MCF7 [7] it was 0.52. In addition, the figures for the Optical density in the test with MCF7 [8] and in the test with MCF7 [9] were 0.417 and 0.083, respectively. In addition, the Uterine weight is 72 in test [10], 71 in test [11] and 75 in test [12].
Turning to `CN(C)CCOc1ccc(C2=C(c3ccccc3)CCCc3ccccc32)cc1`, the Uterine weight is 92 in test [13], 75 in test [14] and 77 in [15].
The compound `C[C@]12CC[C@@H]3c4ccc(OC(=O)c5ccccc5)cc4CC[C@H]3[C@@H]1CC[C@@H]2O` yielded a Uterine weight in test [16] of 108.
For `CN(C)CCOc1ccc2c(c1)CCCC(c1ccccc1)=C2c1ccc(O)cc1`, the Optical density is recorded as 0.44 in the test on MCF7 [2]; 0.363 in the test with MCF7 [4]; 0.566 in the test on MCF7 [17]; 0.659 in the test with MCF7 [18]; 0.707 in the test on MCF7 [5]; 0.328 in the test on MCF7 [19]. Moreover, the Optical density is 0.337 in the test with MCF7 [8] and 0.162 in the test with MCF7 [9].
